Experimental findings from ChEMBL document CHEMBL4425108, “A Selective and Slowly Reversible Inhibitor of l-Type Amino Acid Transporter 1 (LAT1) Potentiates Antiproliferative Drug Efficacy in Cancer Cells” (J Med Chem, 2016) are described below.

Activity calls are given as the source filed them. The rule behind the calls is not given here.

A short description of data set [1]: Fraction unbound in mouse kidney at 23 umol/kg, ip administered as bolus by LC-MS analysis. It counts as ADME, organism-based. In a few lines: (§1)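 Unbound fraction was measured by equilibrium dialysis at 100 µM in mouse plasma and in brain, liver, kidney, heart and prostate homogenates.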
A short description of data set [2]: Ratio of IC50 for human MCF7 cells to IC50 for [14C]-L-leucine uptake at LAT1 in human MCF7 cells.
Data set [3] in a line: Tmax in mouse heart at 23 umol/kg, ip administered as bolus by LC-MS analysis. The format is ADME, organism-based. In a few lines:
(§2)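 Adult male mice (25 ± 5 g) given a single i.p. bolus of 23 µmol/kg, dosing solution 1.36 mM in 10% (v/v) DMSO, 20% (w/v) hydroxypropyl-β-cyclodextrin, 0.9% NaCl in water. Decapitation at time points 10–480 min; plasma, brain, liver, prostate, kidney, heart collected. Acetonitrile precipitation with repaglinide internal standard, LC-MS (ESI positive). tmax and t½β taken from concentration-time data; mean ± SEM, n=3.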

Data set [4] in a line: Unbound AUC (0 to 480 mins) in mouse prostate at 23 umol/kg, ip administered as bolus by LC-MS analysis. The settings on record: in vivo. It counts as ADME, organism-based, Prostate gland. In a few lines:
(§3)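 Male mice (25 ± 5 g) dosed i.p. as a bolus at 23 µmol/kg in DMSO/hydroxypropyl-β-cyclodextrin/saline vehicle, sampled at time points 10–480 min; plasma and tissue homogenates (1:3 water) analysed by LC-MS. […] Mean ± SEM.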

In data set [5] the target is T1, Large neutral amino acids transporter small subunit 1 (Homo sapiens, UniProt Q01650). As to the kind of experiment: Drug uptake in human MCF7 cells assessed as LAT1 mediated drug transport per mg of protein at 100 uM measured 30 mins after warm wash by HPLC analysis. The conditions noted are these: mcf7, 0.5 h. It counts as ADME, cell-based. In a few lines:
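MCF-7 monolayers were incubated with 100 µM compound in HBSS at 37 °C for 5 or 30 min. Cells got three washes with ice-cold or warm (37 °C) HBSS; in the warm 30 min arm they were washed after 5 min and again after 30 min. Lysates (0.1 M NaOH) were quantified by HPLC-UV against a spiked lysate standard curve and normalised to protein (Bio-Rad assay).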

Data set [6] in a line: Terminal half life in mouse brain at 23 umol/kg, ip administered as bolus by LC-MS analysis. The conditions noted are these: read-out: beta t1/2. It counts as ADME, organism-based. In a few lines: (§4)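 Male adult mice (25 ± 5 g) given a single i.p. bolus at 23 µmol/kg. The dosing solution was 1.36 mM in 10% (v/v) DMSO, 20% (w/v) hydroxypropyl-β-cyclodextrin and 0.9% NaCl. Animals were decapitated at seven time points from 10 to 480 min. Plasma and tissues were acetonitrile-precipitated with repaglinide internal standard and analysed by LC-MS. Parameters were derived from concentration–time data, mean ± SEM (n=3).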

Data set [7] can be described thus: Unbound AUC (0 to 480 mins) in mouse liver at 23 umol/kg, ip administered as bolus by LC-MS analysis. It counts as ADME, organism-based. The conditions noted are these: in vivo. In a few lines: as §3
The nature of data set [8]: Plasma concentration in mouse at 23 umol/kg, ip measured after 10 mins. It counts as ADME, organism-based.
A short description of data set [9]: Unbound AUC (0 to 480 mins) in mouse brain at 23 umol/kg, ip administered as bolus by LC-MS analysis. The format is ADME, organism-based. The settings on record: in vivo. In a few lines:
as §3

Data set [10] in a line: Unbound AUC (0 to 480 mins) in mouse kidney at 23 umol/kg, ip administered as bolus by LC-MS analysis. The format is ADME, organism-based. The conditions noted are these: in vivo. In a few lines: as §3
The subject of data set [11] is MCF7. As to the kind of experiment: Antiproliferative activity against human MCF7 cells assessed as reduction in cell viability at 100 measured after 48 hrs by resazurin dye-based fluorimetric analysis. It counts as functional. In a few lines:
(§5)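 MCF-7 cells were seeded at 2 × 10^4 cells/well on collagen-coated plates and treated one day later. Agents were given alone or combined (25 or 100 µM with 100 µM partner drug) in growth medium for 3 days. Viability was read daily by resazurin fluorescence (ex 560/em 590 nm) and expressed relative to untreated controls.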
Background: The colour change of resazurin is a common sign of viable cells or microbes.

Data set [12] relates to MCF7. As to the kind of experiment: Antiproliferative activity against human MCF7 cells assessed as reduction in cell viability at 25 measured after 72 hrs by resazurin dye-based fluorimetric analysis. The format is functional. In a few lines: as §5
The nature of data set [13]: Tmax in mouse liver at 23 umol/kg, ip administered as bolus by LC-MS analysis. It counts as ADME, organism-based. In a few lines: as §2
Data set [14] can be described thus: Cmax in mouse heart at 23 umol/kg, ip administered as bolus by LC-MS analysis. It counts as ADME, organism-based. Also on record: dose 23 umol/kg, route intraperitoneal. The settings on record: in vivo. In a few lines:
as §4

A short description of data set [15]: Terminal half life in mouse plasma at 23 umol/kg, ip administered as bolus by LC-MS analysis. The format is ADME, organism-based. The conditions noted are these: read-out: beta t1/2. In a few lines:
as §2

In data set [16] the target is T1, Large neutral amino acids transporter small subunit 1. As to the kind of experiment: Competitive binding to LAT1 in human MCF7 cells at 100 uM after 30 mins in presence of unselective OATP substrate L-thyroxine by HPLC analysis. The format is cell-based. In a few lines:
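MCF-7 cells incubated 30 min at 37 °C in HBSS (pH 7.4) holding 100 µM test compound plus 500 µM competitor. Cells washed three times with ice-cold HBSS and lysed in 0.1 M NaOH. Cell-associated compound measured by HPLC against a lysate-spiked standard curve and normalised to protein. Mean ± SD, n=3.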

The test system of data set [17] is MCF7. The data set can be described thus: Antiproliferative activity against human MCF7 cells assessed as reduction in cell viability at 100 measured after 72 hrs by resazurin dye-based fluorimetric analysis. The format is functional. In a few lines: as §5
A short description of data set [18]: Fraction unbound in mouse brain at 23 umol/kg, ip administered as bolus by LC-MS analysis. It counts as ADME, organism-based. In a few lines:
as §1

In data set [19] the test system is MCF7. As to the kind of experiment: Antiproliferative activity against human MCF7 cells assessed as reduction in cell viability at 25 uM measured after 24 hrs by resazurin dye-based fluorimetric analysis. The format is functional. In a few lines: as §5
A short description of data set [20]: Terminal half life in mouse heart at 23 umol/kg, ip administered as bolus by LC-MS analysis. The format is ADME, organism-based. The conditions noted are these: read-out: beta t1/2. In a few lines: as §4
Data set [21] concerns the target Large neutral amino acids transporter small subunit 1 (Mus musculus, UniProt Q9Z127). The data set can be described thus: Drug uptake in mouse brain assessed as LAT1-mediated unidirectional transfer constant measured after perfusion. It counts as ADME, tissue-based. The settings on record: in vivo. In a few lines:
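In situ brain perfusion in anaesthetised male mice used 100 µM compound at 37 °C, 2.5 mL/min, for 60 s, then 2 s drug-free buffer at 4 °C. Kin = Qtot/(Cpf × T); mean ± SD, n=3.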

For another data set, the system named is Mus musculus. As to the kind of experiment: Binding affinity to LAT1 in mouse brain assessed as inhibition of [14C]-L-leucine uptake at 23 umol/kg, ip measured post perfusion with [14C]-L-leucine. It counts as functional, organism-based. The conditions noted are these: TDE = time-dependent effect. In a few lines:
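Mice under ketamine/xylazine anaesthesia had the right common carotid artery cannulated. Brains were perfused at 37 °C, 2.5 mL/min, for 30 s with 0.157 µM [14C]-L-leucine, then 2 s with analyte-free buffer at 4 °C. Perfusion took place 10 or 180 min after 23 µmol/kg i.p. dosing.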

Data set [22] has as its system MCF7. The data set can be described thus: Antiproliferative activity against human MCF7 cells assessed as reduction in cell viability at 100 measured after 24 hrs by resazurin dye-based fluorimetric analysis. It counts as functional. In a few lines:
as §5

For data set [23], the target named is T1, Large neutral amino acids transporter small subunit 1. As to the kind of experiment: Competitive inhibition of [14C]-L-leucine uptake at LAT1 in human MCF7 cells at 25 uM preincubated for 10 mins followed by addition of substrate measured during 5 mins by liquid scintillation counting. It counts as cell-based. In a few lines: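 MCF-7 cells seeded 1 × 10^5/well, used one day later. Washed and pre-incubated 10 min at 37 °C in choline-chloride HBSS (Na+-free, 25 mM HEPES, pH 7.4), then 5 min at 37 °C with 0.157 µM [14C]-L-leucine plus 1-1000 µM inhibitor (DMSO blank). Ice-cold washes, NaOH lysis, scintillation counting. IC50 by nonlinear regression over 8 concentrations. Mean ± SD, n=3.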

T1 sequence (Q01650 whole entry): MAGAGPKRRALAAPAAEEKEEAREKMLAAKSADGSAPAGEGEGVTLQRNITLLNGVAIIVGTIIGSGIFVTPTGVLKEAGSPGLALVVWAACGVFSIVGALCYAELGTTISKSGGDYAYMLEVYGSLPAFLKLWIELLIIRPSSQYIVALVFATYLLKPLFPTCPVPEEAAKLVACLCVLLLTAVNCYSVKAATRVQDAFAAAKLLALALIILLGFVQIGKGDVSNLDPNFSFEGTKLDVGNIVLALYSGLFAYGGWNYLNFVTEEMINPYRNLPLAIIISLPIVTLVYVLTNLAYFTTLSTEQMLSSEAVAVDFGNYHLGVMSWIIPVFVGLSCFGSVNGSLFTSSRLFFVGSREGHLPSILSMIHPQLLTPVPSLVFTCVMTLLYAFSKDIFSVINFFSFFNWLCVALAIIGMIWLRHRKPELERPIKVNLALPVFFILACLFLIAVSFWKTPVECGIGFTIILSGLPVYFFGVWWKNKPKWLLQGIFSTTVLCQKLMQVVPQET
Sequence of Large neutral amino acids transporter small subunit 1 (Mus musculus, UniProt Q9Z127) (Q9Z127 whole entry, the tested form may be a part): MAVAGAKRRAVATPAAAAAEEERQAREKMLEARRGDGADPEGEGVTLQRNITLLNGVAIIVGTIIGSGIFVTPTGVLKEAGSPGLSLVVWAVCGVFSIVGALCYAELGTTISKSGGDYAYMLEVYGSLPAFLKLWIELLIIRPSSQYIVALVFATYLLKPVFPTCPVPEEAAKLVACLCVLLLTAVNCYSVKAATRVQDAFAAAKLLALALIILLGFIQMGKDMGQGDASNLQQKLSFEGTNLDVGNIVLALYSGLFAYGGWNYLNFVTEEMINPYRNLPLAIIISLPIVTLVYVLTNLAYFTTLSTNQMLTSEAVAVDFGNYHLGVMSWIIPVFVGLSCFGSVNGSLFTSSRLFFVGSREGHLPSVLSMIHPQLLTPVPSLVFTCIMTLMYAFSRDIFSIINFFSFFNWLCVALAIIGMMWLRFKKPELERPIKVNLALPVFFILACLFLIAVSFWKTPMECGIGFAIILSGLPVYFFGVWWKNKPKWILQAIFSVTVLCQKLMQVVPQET

Usually fraction unbound stands for free concentration divided by total concentration. In general, Tmax refers to the time from dosing to the highest level. What is called inhibition is the drop in the measured response relative to a control, in per cent. A lower inhibition goes with little suppression. In the case of `CNC(=O)COc1ccc(-c2c(C#N)c(NC(=O)c3cccc(C[C@H](N)C(=O)O)c3)n3c(nc4ccccc43)c2C#N)cc1`, the fraction unbound turned out to be 0.0166 in data set [1] and 0.0103 in [18]. In data set [2], the “Ratio IC50” value is on record as 6.9. Moreover, the results for the Tmax in [3] and in [13] were 30 min and 10 min, respectively. Besides, the fAUC in [4] is recorded as 18.4 nmol/g/min; in [7], 18.9 nmol/g/min; in data set [9], 0.1 nmol/g/min; in data set [10], 23.7 nmol/g/min. In addition, in [5], the Drug uptake came out at 0.21 nmol/mg. Besides, the half-life is 71.6 min in [6], 44.9 min in data set [15] and 19.8 min in [20]. This molecule also returned a concentration at 10 min in data set [8] of 20 µM. Besides, the Activity in the data set with MCF7 [11] is 14.8%; in the data set on MCF7 [12] it was 34.8%; with MCF7 [17] it was 47.7%; in the data set with MCF7 [19] it was 13.9%; in the data set on Mus musculus it was “Tde”; in the data set with MCF7 [22], 22.9%. Besides, the Cmax in [14] came to 4.9 nmol/g. Besides, in data set [16], the result was Active. Further, the Kin in data set [21] amounted to 8.2 ×10⁻⁵ ml/s/g. This molecule also yielded an inhibition in data set [23] of 55.1%.
